Experimental data from ChEMBL document CHEMBL4732237, “Discovery of 4-alkoxy-2-aryl-6,7-dimethoxyquinolines as a new class of topoisomerase I inhibitors endowed with potent in vitro anticancer activity” (2021).

Legend:
Type in all cases: functional
Settings in all cases: read-out: GI
HL-60(TB) = experiment: Growth inhibition of human HL-60(TB) cells at 10 uM incubated for 48 hrs by sulforhodamine B assay relative to control
Outline: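 NCI-60 one-dose screen: same culture, 48 h drug exposure and SRB read-out. Reported as percent growth relative to no-drug control and to time-zero cell number; 0–100 means growth inhibition, below 0 means lethality.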

MOLT-4 = experiment: Growth inhibition of human MOLT-4 cells at 10 uM incubated for 48 hrs by sulforhodamine B assay relative to control
Outline: (§1)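 NCI one-dose screen. Cells grown in RPMI 1640 with 5% FBS and 2 mM L-glutamine, plated and incubated 24 h at 37 °C, 5% CO2. DMSO-dissolved drug added, then 48 h further incubation. Adherent cells fixed with cold TCA, suspension cells fixed after settling. Stained with 0.4% SRB, absorbance read at 515 nm. Reported as percent growth relative to no-drug control and time-zero cell number.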

SR = experiment: Growth inhibition of human SR cells at 10 uM incubated for 48 hrs by sulforhodamine B assay relative to control; outline: as §1
HOP-62 = experiment: Growth inhibition of human HOP-62 cells at 10 uM incubated for 48 hrs by sulforhodamine B assay relative to control
Outline: (§2)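 NCI-60 single-dose screen. Cells were grown in RPMI 1640 with 5% FBS and 2 mM L-glutamine and plated 24 h before drug addition. Compound was added at one concentration in DMSO-derived medium and incubated for 48 h at 37 °C in 5% CO2. Read-out was SRB protein stain at 515 nm. Result is percent growth versus the no-drug control and the time-zero cell count; values below 0 indicate lethality.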

HOP-92 = experiment: Growth inhibition of human HOP-92 cells at 10 uM incubated for 48 hrs by sulforhodamine B assay relative to control; outline: as §2
NCI-H23 = experiment: Growth inhibition of human NCI-H23 cells at 10 uM incubated for 48 hrs by sulforhodamine B assay relative to control; outline: as §1
NCI-H322M = experiment: Growth inhibition of human NCI-H322M cells at 10 uM incubated for 48 hrs by sulforhodamine B assay relative to control; outline: as §1
NCI-H460 = experiment: Growth inhibition of human NCI-H460 cells at 10 uM incubated for 48 hrs by sulforhodamine B assay relative to control; outline: as §1
COLO 205 = experiment: Growth inhibition of human COLO 205 cells at 10 uM incubated for 48 hrs by sulforhodamine B assay relative to control; outline: as §2
KM12 = experiment: Growth inhibition of human KM12 cells at 10 uM incubated for 48 hrs by sulforhodamine B assay relative to control; outline: as §2
SW-620 = experiment: Growth inhibition of human SW-620 cells at 10 uM incubated for 48 hrs by sulforhodamine B assay relative to control
Outline: (§3)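 NCI one-dose screen across a 59-line panel. Cells were grown in RPMI 1640 with 5% FBS and 2 mM L-glutamine, plated and pre-incubated 24 h, then exposed to drug for 48 h at 37 °C, 5% CO2. Adherent cells were fixed with cold TCA (10% final), stained with 0.4% SRB in 1% acetic acid and read at 515 nm. Result is percent growth relative to no-drug control and time-zero cell count.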

SF-295 = experiment: Growth inhibition of human SF-295 cells at 10 uM incubated for 48 hrs by sulforhodamine B assay relative to control; outline: as §1
SNB-19 = experiment: Growth inhibition of human SNB-19 cells at 10 uM incubated for 48 hrs by sulforhodamine B assay relative to control; outline: as §1
U-251 = experiment: Growth inhibition of human U-251 cells at 10 uM incubated for 48 hrs by sulforhodamine B assay relative to control; outline: as §3
LOX IMVI = experiment: Growth inhibition of human LOX IMVI cells at 10 uM incubated for 48 hrs by sulforhodamine B assay relative to control; outline: as §2
M14 = experiment: Growth inhibition of human M14 cells at 10 uM incubated for 48 hrs by sulforhodamine B assay relative to control; outline: as §2
MDA-MB-435 = experiment: Growth inhibition of human MDA-MB-435 cells at 10 uM incubated for 48 hrs by sulforhodamine B assay relative to control; outline: as §2
SK-MEL-2 = experiment: Growth inhibition of human SK-MEL-2 cells at 10 uM incubated for 48 hrs by sulforhodamine B assay relative to control; outline: as §1
SK-MEL-28 = experiment: Growth inhibition of human SK-MEL-28 cells at 10 uM incubated for 48 hrs by sulforhodamine B assay relative to control; outline: as §1
UACC-257 = experiment: Growth inhibition of human UACC-257 cells at 10 uM incubated for 48 hrs by sulforhodamine B assay relative to control; outline: as §3
UACC-62 = experiment: Growth inhibition of human UACC-62 cells at 10 uM incubated for 48 hrs by sulforhodamine B assay relative to control; outline: as §3
IGROV-1 = experiment: Growth inhibition of human IGROV-1 cells at 10 uM incubated for 48 hrs by sulforhodamine B assay relative to control; outline: as §2
OVCAR-3 = experiment: Growth inhibition of human OVCAR-3 cells at 10 uM incubated for 48 hrs by sulforhodamine B assay relative to control; outline: as §1
OVCAR-4 = experiment: Growth inhibition of human OVCAR-4 cells at 10 uM incubated for 48 hrs by sulforhodamine B assay relative to control; outline: as §1
NCI/ADR-RES = experiment: Growth inhibition of human NCI/ADR-RES cells at 10 uM incubated for 48 hrs by sulforhodamine B assay relative to control; outline: as §1
SK-OV-3 = experiment: Growth inhibition of human SK-OV-3 cells at 10 uM incubated for 48 hrs by sulforhodamine B assay relative to control; outline: as §1
RXF 393 = experiment: Growth inhibition of human RXF 393 cells at 10 uM incubated for 48 hrs by sulforhodamine B assay relative to control; outline: as §1
SN12C = experiment: Growth inhibition of human SN12C cells at 10 uM incubated for 48 hrs by sulforhodamine B assay relative to control; outline: as §1
TK-10 = experiment: Growth inhibition of human TK-10 cells at 10 uM incubated for 48 hrs by sulforhodamine B assay relative to control; outline: as §3
PC-3 = experiment: Growth inhibition of human PC-3 cells at 10 uM incubated for 48 hrs by sulforhodamine B assay relative to control; outline: as §1
MCF7 = experiment: Growth inhibition of human MCF7 cells at 10 uM incubated for 48 hrs by sulforhodamine B assay relative to control; outline: as §2
MDA-MB-231 = experiment: Growth inhibition of human MDA-MB-231 cells at 10 uM incubated for 48 hrs by sulforhodamine B assay relative to control; outline: as §2
Hs-578T = experiment: Growth inhibition of human HS-578T cells at 10 uM incubated for 48 hrs by sulforhodamine B assay relative to control; outline: as §2
BT-549 = experiment: Growth inhibition of human BT-549 cells at 10 uM incubated for 48 hrs by sulforhodamine B assay relative to control; outline: as §2
T47D = experiment: Growth inhibition of human T47D cells at 10 uM incubated for 48 hrs by sulforhodamine B assay relative to control; outline: as §3
MDA-MB-468 = experiment: Growth inhibition of human MDA-MB-468 cells at 10 uM incubated for 48 hrs by sulforhodamine B assay relative to control; outline: as §2

Row | Compound | inhibition of growth at 10 µM (HL-60(TB)) [%] | inhibition of growth at 10 µM (MOLT-4) [%] | inhibition of growth at 10 µM (SR) [%] | inhibition of growth at 10 µM (HOP-62) [%] | inhibition of growth at 10 µM (HOP-92) [%] | inhibition of growth at 10 µM (NCI-H23) [%] | inhibition of growth at 10 µM (NCI-H322M) [%] | inhibition of growth at 10 µM (NCI-H460) [%] | inhibition of growth at 10 µM (COLO 205) [%] | inhibition of growth at 10 µM (KM12) [%] | inhibition of growth at 10 µM (SW-620) [%] | inhibition of growth at 10 µM (SF-295) [%] | inhibition of growth at 10 µM (SNB-19) [%] | inhibition of growth at 10 µM (U-251) [%] | inhibition of growth at 10 µM (LOX IMVI) [%] | inhibition of growth at 10 µM (M14) [%] | inhibition of growth at 10 µM (MDA-MB-435) [%] | inhibition of growth at 10 µM (SK-MEL-2) [%] | inhibition of growth at 10 µM (SK-MEL-28) [%] | inhibition of growth at 10 µM (UACC-257) [%] | other results
1 | COc1cc2nc(-c3ccc(Cl)cc3)cc(OCCCN3CCOCC3)c2cc1OC | 62 | 62 | 62 | 62 | 62 | 62 | 62 | 62 | 62 | 62 | 62 | 62 | 62 | 62 | 62 | 62 | 62 | 62 | 62 | 62 | inhibition of growth at 10 µM (UACC-62): 62%; inhibition of growth at 10 µM (IGROV-1): 62%; inhibition of growth at 10 µM (OVCAR-3): 62%; inhibition of growth at 10 µM (OVCAR-4): 62%; inhibition of growth at 10 µM (NCI/ADR-RES): 62%; inhibition of growth at 10 µM (SK-OV-3): 62%; inhibition of growth at 10 µM (RXF 393): 62%; inhibition of growth at 10 µM (SN12C): 62%; inhibition of growth at 10 µM (TK-10): 62%; inhibition of growth at 10 µM (PC-3): 62%; inhibition of growth at 10 µM (MCF7): 62%; inhibition of growth at 10 µM (MDA-MB-231): 62%; inhibition of growth at 10 µM (Hs-578T): 62%; inhibition of growth at 10 µM (BT-549): 62%; inhibition of growth at 10 µM (T47D): 62%; inhibition of growth at 10 µM (MDA-MB-468): 62%
2 | COc1cc2nc(-c3ccc(C(F)(F)F)cc3)cc(OCCN3CCOCC3)c2cc1OC | 13 | 13 | 13 | 13 | 13 | 13 | 13 | 13 | 13 | 13 | 13 | 13 | 13 | 13 | 13 | 13 | 13 | 13 | 13 | 13 | inhibition of growth at 10 µM (UACC-62): 13%; inhibition of growth at 10 µM (IGROV-1): 13%; inhibition of growth at 10 µM (OVCAR-3): 13%; inhibition of growth at 10 µM (OVCAR-4): 13%; inhibition of growth at 10 µM (NCI/ADR-RES): 13%; inhibition of growth at 10 µM (SK-OV-3): 13%; inhibition of growth at 10 µM (RXF 393): 13%; inhibition of growth at 10 µM (SN12C): 13%; inhibition of growth at 10 µM (TK-10): 13%; inhibition of growth at 10 µM (PC-3): 13%; inhibition of growth at 10 µM (MCF7): 13%; inhibition of growth at 10 µM (MDA-MB-231): 13%; inhibition of growth at 10 µM (Hs-578T): 13%; inhibition of growth at 10 µM (BT-549): 13%; inhibition of growth at 10 µM (T47D): 13%; inhibition of growth at 10 µM (MDA-MB-468): 13%
